Results reported in ChEMBL document CHEMBL4689842, “EUbOPEN Chemogenomics Library wave 1” (2021).
Values joined by “and” are separate entries in the source; they are usually repeats but may differ in a detail not shown here. Identical values can stand only once.

Key:
Type in all cases: toxicity, cell-based
U2OS [1] = assay: Incucyte cell viability with U2OS; settings: human, 10 µM, compound concentration 10 uM; further: filed as whole numbers so only -1 and 0 and 1 occur
Fibroblast [2] = assay: Multiplex assay against human fibroblast; settings: 10 µM, compound concentration 10 uM
In short: (§1)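 Imaging took place on a CQ1 microscope at 37°C and 5% CO2 once compound had been added to live cells stained at seeding with Hoechst33342, BioTracker Green Microtubule Cytoskeleton Dye, MitoTracker Red and Annexin V Alexa Fluor 680. CellPathfinder machine-learning gating classed cells as Hoechst high-intensity objects or normal cells, classed normal cells as having healthy, pyknosed or fragmented nuclei, and classed pyknosed cells as mitotic or apoptotic. Tubulin, mitochondrial-mass and membrane-permeability phenotypes are per cents of the healthy-nucleus cells.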

HEK-293T [3] = assay: Multiplex assay against HEK293T; settings: human, 10 µM, compound concentration 10 uM; in short: as §1;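 on Population Tubulin-Different-Phenotype (%): share of the cells with healthy nuclei that show this phenotype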
HEK-293T [4] = assay: Incucyte cell viability with HEK293T; settings: human, 10 µM, compound concentration 10 uM; further: filed as whole numbers so only -1 and 0 and 1 occur
U2OS [5] = assay: Multiplex assay against U2OS; settings: human, 10 µM, compound concentration 10 uM; in short: as §1
Fibroblast [6] = assay: Incucyte cell viability with human fibroblast; settings: 10 µM, compound concentration 10 uM; further: filed as whole numbers so only -1 and 0 and 1 occur
[7] = 6 h, replicate number 1, timepoint 6 hours
[8] = 12 h, replicate number 1, timepoint 12 hours
[9] = 18 h, replicate number 1, timepoint 18 hours
[10] = 24 h, replicate number 1, timepoint 24 hours

CNCc1ccccc1-c1csc([C@H](C)Nc2nc(C)nc3cc(OC)c(OC)cc23)c1 [BAY-294]
Growth Rate (U2OS [1]; 0 h, replicate number 1, timepoint 0 hours): 0
Growth Rate (U2OS [1]; [7]): 0
Growth Rate (U2OS [1]; [8]): 0
Growth Rate (U2OS [1]; [9]): 0
Growth Rate (U2OS [1]; [10]): 0
Population Apoptotic (%) (Fibroblast [2]; 12 h, replicate 1): 43% and 56% and 82%
Population Fragmented Nuclei (%) (Fibroblast [2]; 12 h, replicate 1): 26% and 31% and 27%
Population Membrane Permeable-Phenotype (%) (Fibroblast [2]; 12 h, replicate 1): 18% and 34% and 33%
Population Normal (%) (Fibroblast [2]; 12 h, replicate 1): 70% and 93% and 84%
Population Pyknosed Nuclei (%) (Fibroblast [2]; 12 h, replicate 1): 25% and 52% and 62%
Population Tubulin-Different-Phenotype (%) (Fibroblast [2]; 12 h, replicate 1): 34% and 69% and 83%
Population Apoptotic (%) (Fibroblast [2]; 12 h, replicate 2): 78% and 55% and 57%
Population Fragmented Nuclei (%) (Fibroblast [2]; 12 h, replicate 2): 54% and 37% and 46%
Population Hoechst High Intensity Objects (%) (Fibroblast [2]; 12 h, replicate 2): 27% and 35% and 55%
Population Mitotic Cells (%) (Fibroblast [2]; 12 h, replicate 2): 21% and 45% and 42%
Population Normal (%) (Fibroblast [2]; 12 h, replicate 2): 72% and 64% and 44%
Population Pyknosed Nuclei (%) (Fibroblast [2]; 12 h, replicate 2): 31% and 19% and 30%
Population Tubulin-Different-Phenotype (%) (Fibroblast [2]; 12 h, replicate 2): 77% and 56% and 100%
Population Apoptotic (%) (Fibroblast [2]; 24 h, replicate 1): 54% and 89%
Population Fragmented Nuclei (%) (Fibroblast [2]; 24 h, replicate 1): 17% and 38% and 29%
Population Hoechst High Intensity Objects (%) (Fibroblast [2]; 24 h, replicate 1): 41% and 14% and 31%
Population Normal (%) (Fibroblast [2]; 24 h, replicate 1): 58% and 85% and 68%
Population Pyknosed Nuclei (%) (Fibroblast [2]; 24 h, replicate 1): 32% and 54% and 49%
Population Tubulin-Different-Phenotype (%) (Fibroblast [2]; 24 h, replicate 1): 31% and 43% and 83%
Population Apoptotic (%) (Fibroblast [2]; 24 h, replicate 2): 31% and 93% and 78%
Population Fragmented Nuclei (%) (Fibroblast [2]; 24 h, replicate 2): 33% and 60% and 52%
Population Hoechst High Intensity Objects (%) (Fibroblast [2]; 24 h, replicate 2): 37% and 38% and 54%
Population Normal (%) (Fibroblast [2]; 24 h, replicate 2): 62% and 61% and 45%
Population Pyknosed Nuclei (%) (Fibroblast [2]; 24 h, replicate 2): 29% and 33% and 27%
Population Apoptotic (%) (Fibroblast [2]; 48 h, replicate 1): 75%
Population Fragmented Nuclei (%) (Fibroblast [2]; 48 h, replicate 1): 40%
Population Healthy Nuclei (%) (Fibroblast [2]; 48 h, replicate 1): 44%
Population Hoechst High Intensity Objects (%) (Fibroblast [2]; 48 h, replicate 1): 35%
Population Membrane Permeable-Phenotype (%) (Fibroblast [2]; 48 h, replicate 1): 43%
Population Mitochondria Different-Phenotype (%) (Fibroblast [2]; 48 h, replicate 1): 52%
Population Mitotic Cells (%) (Fibroblast [2]; 48 h, replicate 1): 25%
Population Normal (%) (Fibroblast [2]; 48 h, replicate 1): 64%
Population Pyknosed Nuclei (%) (Fibroblast [2]; 48 h, replicate 1): 15%
Population Tubulin-Different-Phenotype (%) (Fibroblast [2]; 48 h, replicate 1): 65%
Population Apoptotic (%) (Fibroblast [2]; 48 h, replicate 2): 100%
Population Fragmented Nuclei (%) (Fibroblast [2]; 48 h, replicate 2): 84%
Population Healthy Nuclei (%) (Fibroblast [2]; 48 h, replicate 2): 8%
Population Hoechst High Intensity Objects (%) (Fibroblast [2]; 48 h, replicate 2): 31%
Population Membrane Permeable-Phenotype (%) (Fibroblast [2]; 48 h, replicate 2): 0%
Population Mitochondria Different-Phenotype (%) (Fibroblast [2]; 48 h, replicate 2): 100%
Population Mitotic Cells (%) (Fibroblast [2]; 48 h, replicate 2): 0%
Population Normal (%) (Fibroblast [2]; 48 h, replicate 2): 68%
Population Pyknosed Nuclei (%) (Fibroblast [2]; 48 h, replicate 2): 7%
Population Tubulin-Different-Phenotype (%) (Fibroblast [2]; 48 h, replicate 2): 0%
Population Apoptotic (%) (HEK-293T [3]; 12 h, replicate 1): 83% and 29% and 42%
Population Fragmented Nuclei (%) (HEK-293T [3]; 12 h, replicate 1): 16% and 15% and 12%
Population Hoechst High Intensity Objects (%) (HEK-293T [3]; 12 h, replicate 1): 19% and 16% and 22%
Population Normal (%) (HEK-293T [3]; 12 h, replicate 1): 80% and 83% and 77%
Population Pyknosed Nuclei (%) (HEK-293T [3]; 12 h, replicate 1): 82% and 39% and 67%
Population Tubulin-Different-Phenotype (%) (HEK-293T [3]; 12 h, replicate 1): 50% and 90% and 54%
Total Cell Count (HEK-293T [3]; 12 h, replicate 1): 623 and 618
Population Mitochondria Different-Phenotype (%) (HEK-293T [3]; 12 h, replicate 2): 86% and 88% and 34%
Population Normal (%) (HEK-293T [3]; 12 h, replicate 2): 88% and 95% and 96%
Population Tubulin-Different-Phenotype (%) (HEK-293T [3]; 12 h, replicate 2): 71% and 72% and 98%
Total Cell Count (HEK-293T [3]; 12 h, replicate 2): 864 and 1201
Population Apoptotic (%) (HEK-293T [3]; 24 h, replicate 1): 71% and 57% and 28%
Population Fragmented Nuclei (%) (HEK-293T [3]; 24 h, replicate 1): 22% and 24% and 13%
Population Hoechst High Intensity Objects (%) (HEK-293T [3]; 24 h, replicate 1): 14% and 18% and 13%
Population Mitotic Cells (%) (HEK-293T [3]; 24 h, replicate 1): 28% and 42% and 72%
Population Normal (%) (HEK-293T [3]; 24 h, replicate 1): 85% and 81% and 86%
Population Pyknosed Nuclei (%) (HEK-293T [3]; 24 h, replicate 1): 77% and 61% and 26%
Total Cell Count (HEK-293T [3]; 24 h, replicate 1): 631 and 647
Population Fragmented Nuclei (%) (HEK-293T [3]; 24 h, replicate 2): 8% and 5% and 12%
Population Membrane Permeable-Phenotype (%) (HEK-293T [3]; 24 h, replicate 2): 11% and 30%
Population Normal (%) (HEK-293T [3]; 24 h, replicate 2): 87% and 92% and 96%
Population Tubulin-Different-Phenotype (%) (HEK-293T [3]; 24 h, replicate 2): 49% and 76% and 94%
Total Cell Count (HEK-293T [3]; 24 h, replicate 2): 903 and 1682
Population Apoptotic (%) (HEK-293T [3]; 48 h, replicate 1): 79%
Population Fragmented Nuclei (%) (HEK-293T [3]; 48 h, replicate 1): 31%
Population Healthy Nuclei (%) (HEK-293T [3]; 48 h, replicate 1): 0%
Population Hoechst High Intensity Objects (%) (HEK-293T [3]; 48 h, replicate 1): 18%
Population Membrane Permeable-Phenotype (%) (HEK-293T [3]; 48 h, replicate 1): 0%
Population Mitochondria Different-Phenotype (%) (HEK-293T [3]; 48 h, replicate 1): 100%
Population Mitotic Cells (%) (HEK-293T [3]; 48 h, replicate 1): 20%
Population Normal (%) (HEK-293T [3]; 48 h, replicate 1): 81%
Population Pyknosed Nuclei (%) (HEK-293T [3]; 48 h, replicate 1): 68%
Population Tubulin-Different-Phenotype (%) (HEK-293T [3]; 48 h, replicate 1): 100%
Population Apoptotic (%) (HEK-293T [3]; 48 h, replicate 2): 96%
Population Fragmented Nuclei (%) (HEK-293T [3]; 48 h, replicate 2): 17%
Population Healthy Nuclei (%) (HEK-293T [3]; 48 h, replicate 2): 33%
Population Hoechst High Intensity Objects (%) (HEK-293T [3]; 48 h, replicate 2): 6%
Population Membrane Permeable-Phenotype (%) (HEK-293T [3]; 48 h, replicate 2): 6%
Population Mitochondria Different-Phenotype (%) (HEK-293T [3]; 48 h, replicate 2): 87%
Population Mitotic Cells (%) (HEK-293T [3]; 48 h, replicate 2): 3%
Population Normal (%) (HEK-293T [3]; 48 h, replicate 2): 93%
Population Pyknosed Nuclei (%) (HEK-293T [3]; 48 h, replicate 2): 49%
Population Tubulin-Different-Phenotype (%) (HEK-293T [3]; 48 h, replicate 2): 96%
Growth Rate (HEK-293T [4]; [7]): 0
Growth Rate (HEK-293T [4]; [8]): 0
Growth Rate (HEK-293T [4]; [9]): 0
Growth Rate (HEK-293T [4]; [10]): 0
Population Apoptotic (%) (U2OS [5]; 12 h, replicate 1): 76% and 59%
Population Hoechst High Intensity Objects (%) (U2OS [5]; 12 h, replicate 1): 7% and 6% and 3%
Population Membrane Permeable-Phenotype (%) (U2OS [5]; 12 h, replicate 1): 100% and 75% and 50%
Population Mitochondria Different-Phenotype (%) (U2OS [5]; 12 h, replicate 1): 100% and 90% and 41%
Population Mitotic Cells (%) (U2OS [5]; 12 h, replicate 1): 23% and 40%
Population Normal (%) (U2OS [5]; 12 h, replicate 1): 92% and 93% and 96%
Population Tubulin-Different-Phenotype (%) (U2OS [5]; 12 h, replicate 1): 100% and 97%
Population Apoptotic (%) (U2OS [5]; 12 h, replicate 2): 54% and 57% and 68%
Population Healthy Nuclei (%) (U2OS [5]; 12 h, replicate 2): 38% and 23% and 66%
Population Membrane Permeable-Phenotype (%) (U2OS [5]; 12 h, replicate 2): 88% and 86% and 54%
Population Mitochondria Different-Phenotype (%) (U2OS [5]; 12 h, replicate 2): 96% and 93% and 66%
Population Mitotic Cells (%) (U2OS [5]; 12 h, replicate 2): 45% and 42% and 31%
Population Normal (%) (U2OS [5]; 12 h, replicate 2): 88% and 44%
Population Apoptotic (%) (U2OS [5]; 24 h, replicate 1): 90% and 93% and 54%
Population Membrane Permeable-Phenotype (%) (U2OS [5]; 24 h, replicate 1): 100% and 54%
Population Mitochondria Different-Phenotype (%) (U2OS [5]; 24 h, replicate 1): 100% and 75%
Population Normal (%) (U2OS [5]; 24 h, replicate 1): 94% and 86% and 96%
Population Pyknosed Nuclei (%) (U2OS [5]; 24 h, replicate 1): 57% and 70%
Population Tubulin-Different-Phenotype (%) (U2OS [5]; 24 h, replicate 1): 100%
Population Apoptotic (%) (U2OS [5]; 24 h, replicate 2): 92% and 52% and 78%
Population Fragmented Nuclei (%) (U2OS [5]; 24 h, replicate 2): 30% and 52%
Population Membrane Permeable-Phenotype (%) (U2OS [5]; 24 h, replicate 2): 66% and 85%
Population Mitochondria Different-Phenotype (%) (U2OS [5]; 24 h, replicate 2): 76% and 92%
Population Normal (%) (U2OS [5]; 24 h, replicate 2): 82% and 92% and 45%
Population Pyknosed Nuclei (%) (U2OS [5]; 24 h, replicate 2): 55% and 31% and 27%
Population Tubulin-Different-Phenotype (%) (U2OS [5]; 24 h, replicate 2): 98% and 85%
Population Apoptotic (%) (U2OS [5]; 48 h, replicate 1): 98%
Population Fragmented Nuclei (%) (U2OS [5]; 48 h, replicate 1): 36%
Population Healthy Nuclei (%) (U2OS [5]; 48 h, replicate 1): 1%
Population Hoechst High Intensity Objects (%) (U2OS [5]; 48 h, replicate 1): 13%
Population Membrane Permeable-Phenotype (%) (U2OS [5]; 48 h, replicate 1): 100%
Population Mitochondria Different-Phenotype (%) (U2OS [5]; 48 h, replicate 1): 100%
Population Mitotic Cells (%) (U2OS [5]; 48 h, replicate 1): 1%
Population Normal (%) (U2OS [5]; 48 h, replicate 1): 86%
Population Pyknosed Nuclei (%) (U2OS [5]; 48 h, replicate 1): 62%
Population Tubulin-Different-Phenotype (%) (U2OS [5]; 48 h, replicate 1): 100%
Population Apoptotic (%) (U2OS [5]; 48 h, replicate 2): 70%
Population Fragmented Nuclei (%) (U2OS [5]; 48 h, replicate 2): 44%
Population Healthy Nuclei (%) (U2OS [5]; 48 h, replicate 2): 18%
Population Hoechst High Intensity Objects (%) (U2OS [5]; 48 h, replicate 2): 61%
Population Mitotic Cells (%) (U2OS [5]; 48 h, replicate 2): 30%
Population Normal (%) (U2OS [5]; 48 h, replicate 2): 38%
Population Pyknosed Nuclei (%) (U2OS [5]; 48 h, replicate 2): 37%
Growth Rate (Fibroblast [6]; [7]): 0
Growth Rate (Fibroblast [6]; [8]): 0
Growth Rate (Fibroblast [6]; [9]): 0
Growth Rate (Fibroblast [6]; [10]): 0
